Compound activity: PubChem, several laboratories
Shown are actives, neighbours in structure and some others; about 1.4% of the full set was active somewhere.
Myeloid diff 2 – myeloid differentiation induction | ER-HoxA9 myeloid progenitors, lysozyme-GFP differentiation, flow cytometry | calls only at 10 µM | 360,000 compounds, 1% hits;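 active = normalized GFP-positive differentiation at or above the plate's own cutoff, the solvent-only control mean plus 3 SD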;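 also: cells exposed to compound for four days before flow analysis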
CASP6 VEID inh – inhibitors of human caspase-6. 350,000 compounds, 0.53% hits. inhibition, % at 12.5 µM. purified caspase-6, Z-VEID-R110 cleavage fluorescence;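 active = mean inhibition across replicates at least about 35%, with every replicate also reaching that limit, limit read from the data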;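 also: 0% = median of neutral control wells and 100% = no fluorescence left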
Target sequence (P55212 24-179 limits assumed): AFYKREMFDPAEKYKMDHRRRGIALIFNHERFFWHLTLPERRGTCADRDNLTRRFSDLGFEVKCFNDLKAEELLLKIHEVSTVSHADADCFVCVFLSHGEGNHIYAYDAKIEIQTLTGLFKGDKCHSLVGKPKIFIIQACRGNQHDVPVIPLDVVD
Target sequence (P55212 194-293 limits assumed): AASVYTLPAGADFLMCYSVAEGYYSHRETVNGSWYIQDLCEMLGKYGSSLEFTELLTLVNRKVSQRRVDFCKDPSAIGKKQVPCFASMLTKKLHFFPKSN
Vif inh – inhibitors of HIV Vif. AID 602346. HEK293T cells, Vif self-association by quenched fluorescence, imaging, 24 h. 340,000 compounds, 0.35% hits. inhibition, % at 7.49 µM; in the data active = inhibition above about 50%, passing the limit was not always enough
T cell modulator – T cell immune modulators affecting CD8 T cell-vesicle binding | 2C CD8+ T cell-vesicle binding, flow cytometry; stronger effect = lower value | 330,000 compounds, 0.068% hits | response (vesicle binding), % at 7 µM;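 active = response, share of CD8 T cells binding vesicles, and their 90th percentile fluorescence all below set limits, cut at about 80% in these data, passing the limit was not always enough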;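 also: values below 100% mean blocked vesicle binding to the CD8+ T cells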
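incubation = binding step 1.5 h, 37 °C, antibody labelling 20 min, ice | test system = 2C mouse CD8+ T cells | read-out basis = percent CD8+ FL2 mean versus row control | controls = Peptide-free naked vesicles (low) and QL9 vesicles with 0.7% DMSO vehicle (high) | detection = flow cytometry of vesicle-bound cells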
Myeloid diff – promotes myeloid progenitor differentiation | ER-HoxA9 myeloid progenitors, GFP/Mac1 double-positive flow | shares compounds with Myeloid diff 2 | 2,300 compounds, 2% hits | calls only;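 active = share of green or green-and-red cells above 9 and 9% in run 1 or 4 and 3% in run 2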
GFP autofluor – counter-screen for myeloid differentiation promoters: compound fluorescence; shares compounds with Myeloid diff 2; fluorescence response, % (test concentration not listed); AID 651707; ER-HoxA9 myeloid progenitors, no estrogen, GFP autofluorescence flow cytometry; vehicle wells 0%, positive control 100%; 2,300 compounds, 7.4% hits;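 active = over 5% cells positive for green fluorescent reporter, or over 2% positive for both it and APC stain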;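 also: range taken on the double positive population between DMSO and positive control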
* marks the source's active call; other numbers are inactive results; i = inactive; / = not tested or not shown; + = active, no number.

SMILES	Myeloid diff 2	CASP6 VEID inh	Vif inh	T cell modulator	others
OCC[n+]1c2ccccc2nc2ccc(N3CCOCC3)cc21	+	6	0	173	Myeloid diff=i;GFP autofluor=1
O=C(O)[C@@H]1[C@@H](CO)[C@@H]2Cn3c(ccc(-c4ccncc4)c3=O)[C@H]1N2C(=O)C1CCC1	/	0	/	/
CCC(=NC(C)c1ccccc1)c1c(O)[nH]c(=O)[nH]c1=O (configuration not stated)	+	2	10	214	Myeloid diff=i;GFP autofluor=1
COc1ccc(C2=NCC(=O)N(CC(=O)NCc3ccco3)c3sc4c(c32)CCCC4)cc1	i	/	5	327	Myeloid diff=i;GFP autofluor=1
O=C(C1CC1)N1C[C@@H]2N[C@H](C1)[C@@H]2c1ccc(-c2ccncc2)cc1	/	-1	/	/
C=CC1CN2CCC1C[C@@H]2CO (some centres not stated)	/	0	/	/
COC(=O)[C@]1(C)C[C@H]1[C@H](NP(=O)(c1ccccc1)c1ccccc1)c1ccccc1	i	-2	-1	232	Myeloid diff=i;GFP autofluor=0
COc1ccc(C2C(C(=O)N3CCC4(CC3)OCCO4)c3cc(OC)c(OC)cc3C(=O)N2C)cc1 (configuration not stated)	i	/	-1	579	Myeloid diff=i;GFP autofluor=0
O=[N+]([O-])c1ccc(N2CCCCCC2)c2nonc12	i	0	/	/
C=C1C/C(=C/C)C(=O)O[C@@H]2CCN3CC=C(COC(=O)[C@]1(C)O)[C@H]23	i	1	3	458
CCN(CC)C(=O)c1ccc(NC(=O)c2cccc(S(=O)(=O)N3CCN(Cc4ccccc4)CC3)c2)cc1	i	-1	-42	334	Myeloid diff=i;GFP autofluor=1
CC(C)c1ccc(N2C(=O)NC(=O)/C(=C/C=C/c3ccco3)C2=O)cc1	+	/	-1	194
O=C(O)c1cccc2c1NC(c1cccc([N+](=O)[O-])c1)C1CC(Sc3ccccc3[N+](=O)[O-])C(Cl)C21 (configuration not stated)	/	54*	9	/
CCc1ccc(NC(=O)C(C)OC(=O)c2c(C)nn(Cc3ccccc3)c2Cl)cc1 (configuration not stated)	i	-2	-4	124
CC=Cc1ccc2n(c1=O)C[C@H]1[C@H](CO)[C@@H](C(=O)OC)[C@@H]2N1S(=O)(=O)c1cccc(C)c1 (mixture of isomers)	/	-1	/	/
Cc1ccc(N2C(=O)NC(=O)/C(=C/C=C/c3ccco3)C2=O)cc1	i	/	-5	285
CCCCn1c(NC(=O)c2ccc(Br)o2)c(C(=O)OCC)c2nc3ccccc3nc21	+	-1	0	425
CN(c1ccc(O)cc1)c1ccc([N+](=O)[O-])c2nonc12	+	8	-7	/	Myeloid diff=i;GFP autofluor=4
O=C(CCc1ccccc1)N1Cc2cc(N3CCOCC3)ccc2-n2nncc2C1	i	-3	-2	/
Fc1ccccc1N1CCN(Cc2ccc3c(c2)OCO3)CC1	i	/	5	158	Myeloid diff=i;GFP autofluor=0
NN=C1C(Cl)=C(Cl)C(Cl)=C1Cl	i	97*	2	/
Cc1nn(Cc2ccccc2)c(Cl)c1C(=O)OC(C)C(=O)Nc1ccc(F)cc1Cl (configuration not stated)	i	-3	-2	290	Myeloid diff=i;GFP autofluor=1
O=C1NC(=O)C(=Cc2ccc(SC3CCCCC3)o2)C(=O)N1	i	67*	3	183
C=C1C(=O)OC2CCN3CC=C(COC(=O)C(C)(O)C4(CO4)C1C)C23 (configuration not stated)	i	36*	-8	/
C[n+]1c(-c2ccccc2)c2cc(N)ccc2c2ccc(N)cc21	+	/	28	167
SMILES	Myeloid diff 2	CASP6 VEID inh	Vif inh	T cell modulator	others
CCCNC(=O)[C@@H]1[C@@H](CO)[C@@H]2Cn3c(cccc3=O)[C@@H]2N1C	/	2	/	/
CN1/C(=C\C=C2C(=O)NC(=S)NC2=O)C(C)(C)c2ccccc21	+	6	-2	/
O=C1NC(=O)N(Cc2ccc(F)cc2)C(=O)/C1=C\C=C\c1ccco1	i	23	1	491
CCN(CC)CCCN=Cc1c(O)n(-c2ccccc2F)c(=O)[nH]c1=O	i	/	3	640
O=C1NC(=O)N(Cc2cccs2)C(=O)/C1=C/c1ccc(N2CCOCC2)cc1	/	2	-7	i
O=C1NC(=S)SC1=Cc1ccc(N(CCCl)CCCl)cc1	+	-1	/	/
CC=Cc1ccc2n(c1=O)C[C@H]1[C@H](CO)[C@@H](C(=O)N(C)C)[C@@H]2N1C (mixture of isomers)	/	57*	/	/
O=C1NC(=O)C(CCc2ccncc2)(Cc2ccc3c(c2)OCO3)C(=O)N1CCc1ccccc1 (configuration not stated)	+	/	-14	240
Cc1cc(C)cc(N2C(=O)NC(=O)/C(=C\C=C\c3ccco3)C2=O)c1	i	28	/	298
Cn1c(O)c(/C=C/C=Nc2ccccc2)c(=O)n(C)c1=S	+	/	-8	385
Cc1cccc(-n2c(O)c(/C=C/C=Nc3ccccc3)c(=O)[nH]c2=O)c1	i	/	-6	379
CC=Cc1ccc2n(c1=O)C[C@@H]1[C@@H](CO)[C@H](C(=O)OC)[C@H]2N1CC1CC1 (mixture of isomers)	/	1	/	/
O=C(O)c1ccc2c(c1)C1C(Cl)C(Sc3ccccc3[N+](=O)[O-])CC1C(c1cccc([N+](=O)[O-])c1)N2 (configuration not stated)	i	/	3	/
CCc1ccc(N2C(=O)NC(=O)/C(=C\C=C\c3ccco3)C2=O)cc1	i	54*	/	509
COC(=O)[C@@H]1[C@@H](CO)[C@@H]2Cn3c(cccc3=O)[C@@H]2N1CC1CC1	/	3	/	/
Cc1cc(NC(=O)COC(=O)c2c(C)nn(Cc3ccccc3)c2Cl)no1	i	/	-3	211	Myeloid diff=+;GFP autofluor=0
COc1ccc2c3c([nH]c2c1)C(C)NCC3 (configuration not stated)	+	-6	8	368
O=C(Cc1ccccn1)N1CCCCN2[C@H](C1)[C@@H](c1ccc(C#Cc3ccccc3)cc1)[C@@H]2CO	/	-3	/	/
CCCCN1C(=O)/C(=C/C=C/c2ccco2)C(=O)NC1=S	i	78*	3	/
CCN(CC)C(=O)c1ccc(NC(=O)c2cc(S(=O)(=O)N3CCCCCC3)ccc2OC)cc1	i	-5	-11	274
NS(=O)(=O)c1ccc(-c2ccc(C=C3C(=O)NC(=O)NC3=O)o2)cc1	i	18	37	484
O=C(Cc1ccccn1)N1CCCCN2[C@@H](CO)[C@@H](c3ccc(-c4ccccc4)cc3)[C@@H]2C1	/	0	/	/
COC(=O)[C@H]1[C@H](CO)[C@H]2Cn3c(ccc(C4=CCCCC4)c3=O)[C@@H]1N2CCc1ccccc1	/	4	/	/
CCN(CC)CCCN=Cc1c(O)n(-c2cccc(C)c2C)c(=O)[nH]c1=O	+	/	-1	224	Myeloid diff=i;GFP autofluor=0
O=C1NC(=O)C(CCc2ccncc2)(CCc2ccncc2)C(=O)N1CCc1ccccc1	i	-5	-7	467
